Two molecules from ChEMBL document CHEMBL4706642, “Discovery of a Potent Dual Inhibitor of Acetylcholinesterase and Butyrylcholinesterase with Antioxidant Activity that Alleviates Alzheimer-like Pathology in Old APP/PS1 Mice” (J Med Chem, 2021) can be followed below.

Data set [1] deals with Mus musculus. Put plainly: Antiinflammatory activity in 11 months old APP/PS1 double mutant-transgenic mouse model assessed as reduction in GFAP level in hippocampus at 2 mg/kg, ip administered thrice a week for 4 weeks by Hoechst staining based immunofluorescence analysis. The class given is functional, organism-based. The essentials:
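Hippocampal GFAP immunofluorescence with Hoechst nuclear counterstain in male APP/PS1 mice after 2 mg/kg i.p. in saline (or vehicle), three times per week for 4 weeks. Mean ± SEM, n = 4 mice per group; one-way ANOVA with Bonferroni post hoc.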

A further data set deals with Acetylcholinesterase (Homo sapiens, UniProt P22303). Put plainly: Inhibition of recombinant human AChE using acetylthiocholineiodide as substrate preincubated for 20 mins followed by substrate addition by Ellman's method. The essentials: (§1)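 Enzyme was 0.02 U/mL human recombinant AChE or human serum BChE. Non-enzymatic hydrolysis was corrected. IC50 came from a % inhibition vs log[I] regression. Selectivity = IC50 hBChE/IC50 hAChE. Mean ± SEM of ≥2 experiments, each in duplicate/triplicate.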
Acetylcholinesterase, sequence (P22303 whole entry): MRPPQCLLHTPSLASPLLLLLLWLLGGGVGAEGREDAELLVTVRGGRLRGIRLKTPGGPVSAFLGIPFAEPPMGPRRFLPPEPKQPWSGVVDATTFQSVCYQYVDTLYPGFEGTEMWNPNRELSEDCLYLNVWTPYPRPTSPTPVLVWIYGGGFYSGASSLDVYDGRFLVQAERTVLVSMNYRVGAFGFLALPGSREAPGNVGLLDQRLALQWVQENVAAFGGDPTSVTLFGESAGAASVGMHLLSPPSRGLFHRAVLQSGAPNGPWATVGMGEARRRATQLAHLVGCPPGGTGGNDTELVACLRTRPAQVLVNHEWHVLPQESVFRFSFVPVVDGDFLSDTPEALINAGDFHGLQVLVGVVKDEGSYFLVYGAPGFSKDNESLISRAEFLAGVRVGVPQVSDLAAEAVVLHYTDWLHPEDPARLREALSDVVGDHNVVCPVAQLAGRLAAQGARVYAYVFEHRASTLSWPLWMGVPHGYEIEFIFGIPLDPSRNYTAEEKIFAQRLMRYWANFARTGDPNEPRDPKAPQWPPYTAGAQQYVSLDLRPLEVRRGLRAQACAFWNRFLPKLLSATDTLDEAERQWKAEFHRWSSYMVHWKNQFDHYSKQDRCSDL
On the technique in general: In Ellman's method for cholinesterases, released thiocholine reacts with DTNB.

The subject of data set [2] is Mus musculus. Put plainly: Antialzheimer activity in 6 months young APP/PS1 double mutant-transgenic mouse model assessed as time interval between two EPSPs in CA3 region of hippocampus at 2 mg/kg, ip administered thrice a week for 4 weeks at 10 ms stimulus interval by fluorescence microscopy based electrophysiology method (reference value: 3.18 +/- 0.8 ms). It is filed as functional. The essentials: (§2)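 Paired-pulse facilitation in hippocampal slices from male APP/PS1 mice dosed i.p. with 2 mg/kg in saline (or vehicle), three times per week for 4 weeks. Two EPSPs were evoked at intervals of 10–200 ms, and the index is the R2/R1 fEPSP slope ratio. Mean ± SEM of 9 slices from 3 mice per group; two-way ANOVA with Bonferroni post hoc.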

For data set [3], the system named is Mus musculus. Put plainly: Antialzheimer activity in 11 months old APP/PS1 double mutant-transgenic mouse model assessed as theta burst induced-long term potentiation in CA3 region of hippocampus at 2 mg/kg, ip administered thrice a week for 4 weeks by fluorescence microscopy based electrophysiology method (reference value: 83.9 +/- 21.1 %). It is filed as functional.

Data set [4] deals with Mus musculus. Briefly: Cognitive enhancing effect in 11 months old APP/PS1 double mutant-transgenic mouse model assessed as effect on number of times animal crossing central area in transparent cage at 2 mg/kg, ip administered thrice a week for 4 weeks by LOF test. The class given is functional, organism-based. The essentials: (§3)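 Open-field locomotor test in male APP/PS1 mice after 2 mg/kg i.p. in saline (or vehicle), three times per week for 4 weeks. Read-outs were time spent moving and number of crossings of the central area of a transparent cage. Mean ± SEM, n = 7 per group; one-way ANOVA with Bonferroni post hoc.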

Data set [5] is described as follows: Drug distribution in wild type C57BL6 mouse liver at 2 mg/kg, ip thrice a week for 2 weeks observed after 4 hrs post last dose by HPLC/MS/MS analysis. The class given is ADME, organism-based. The settings on record: in vivo, 336 h.
The test system of data set [6] is Mus musculus. Put plainly: Neuroprotective activity in 6 months young APP/PS1 double mutant-transgenic mouse model assessed as decrease in 4-hydroxy-2-nonenal levels in hippocampus at 2 mg/kg, ip administered thrice a week for 4 weeks by Hoechst staining based immunofluorescence analysis. It is filed as functional, organism-based. The procedure, abridged:
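Hippocampal 4-hydroxy-2-nonenal was assessed by immunofluorescence with Hoechst counterstain in male APP/PS1 mice given 2 mg/kg i.p. in saline (or vehicle), three times weekly for 4 weeks. Mean ± SEM, n = 4 mice per group; one-way ANOVA with Bonferroni post hoc.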

The target of data set [7] is Beta-secretase 1 (Homo sapiens) (UniProt P56817). Briefly: Inhibition of recombinant human BACE-1 at 1 uM using methoxycoumarin-Ser-Glu-Val-Asn-Leu-Asp-Ala-Glu-Phe-Lys-dinitrophenyl as substrate preincubated for 1 hr followed by substrate addition and measured after 15 mins by fluorescence based assay relative to control. To be noted: time 75.0 min.
Beta-secretase 1 (Homo sapiens), sequence (P56817 whole entry): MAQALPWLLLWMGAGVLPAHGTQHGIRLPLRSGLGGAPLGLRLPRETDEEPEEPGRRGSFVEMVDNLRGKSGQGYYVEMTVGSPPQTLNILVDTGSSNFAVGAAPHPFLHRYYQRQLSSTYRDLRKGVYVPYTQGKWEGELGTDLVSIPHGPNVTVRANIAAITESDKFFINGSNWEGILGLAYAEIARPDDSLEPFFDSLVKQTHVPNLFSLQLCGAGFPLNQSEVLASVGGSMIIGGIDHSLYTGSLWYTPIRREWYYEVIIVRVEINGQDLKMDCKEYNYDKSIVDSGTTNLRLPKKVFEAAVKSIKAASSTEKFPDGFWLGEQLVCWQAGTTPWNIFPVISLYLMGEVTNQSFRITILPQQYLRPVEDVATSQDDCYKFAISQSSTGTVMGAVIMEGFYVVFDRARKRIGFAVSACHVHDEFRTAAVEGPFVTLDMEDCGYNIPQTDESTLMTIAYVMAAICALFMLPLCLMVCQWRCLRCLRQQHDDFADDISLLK
In data set [8] the test system is Mus musculus. Put plainly: Antialzheimer activity in 6 months young APP/PS1 double mutant-transgenic mouse model assessed as postsynaptic potential in CA3 region of hippocampus at 2 mg/kg, ip administered thrice a week for 4 weeks followed by stimulation with 1 to 10 uA EPSP by fluorescence microscopy based electrophysiology method (reference value: 0.269 +/- 0.072 mV/ms). It is filed as functional. The essentials: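 Hippocampal slices from male APP/PS1 mice given 2 mg/kg i.p. in saline (or saline alone), three times per week for 4 weeks. Input–output curves were built from evoked fEPSP slopes and fiber volley amplitudes, with values taken at the maximum current intensity. Mean ± SEM of 9 slices from 3 mice per group; two-way ANOVA with Bonferroni post hoc.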

A short description of data set [9]: Drug concentration in wild type C57BL6 mouse plasma at 2 mg/kg, ip thrice a week for 2 weeks observed after 4 hrs post last dose by HPLC/MS/MS analysis. To be noted: plasma.
The test system of data set [10] is Mus musculus. Put plainly: Memory enhancement effect in 11 months old APP/PS1 double mutant-transgenic mouse model assessed as number of trials required to reach criterion at 2 mg/kg, ip administered thrice a week for 4 weeks measured after 4 days by memory flexibility text. It is filed as functional. The procedure, abridged:
(§4)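 Memory flexibility test in male APP/PS1 mice treated i.p. with 2 mg/kg in saline (or vehicle), three times weekly for 4 weeks. The number of trials to reach criterion was counted on each testing day over 4 days. Mean ± SEM, n = 7 per group; one-way ANOVA with Bonferroni post hoc.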

Another data set has as its target Cholinesterase (Homo sapiens, UniProt P06276). Put plainly: Inhibition of human serum BChE using butyrylthiocholineiodide as substrate preincubated for 20 mins followed by substrate addition by Ellman's method. It is filed as cell-free. The procedure, abridged: as §1
Data set [11] has as its system Mus musculus. Put plainly: Antialzheimer activity in 6 months young APP/PS1 double mutant-transgenic mouse model assessed as amyloid beta40 levels in hippocampus at 2 mg/kg, ip administered thrice a week for 4 weeks by ELISA. It is filed as functional, organism-based. The essentials: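 Male APP/PS1 mice received 2 mg/kg i.p. in saline (or vehicle), three times weekly for 4 weeks. After the behavioral tests, hippocampus was collected and Aβ40 and Aβ42 were measured with a specific ELISA kit. Mean ± SEM, n = 7 mice per group; one-way ANOVA with Bonferroni post hoc.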
(An ELISA detects its analyte on a solid surface through an enzyme-linked reagent.)

The nature of data set [12]: Drug distribution in wild type C57BL6 mouse kidney at 2 mg/kg, ip thrice a week for 2 weeks observed after 4 hrs post last dose by HPLC/MS/MS analysis. It is filed as ADME, organism-based. To be noted: in vivo, 336 h.
For data set [13], the system named is Mus musculus. Put plainly: Antialzheimer activity in 11 months old APP/PS1 double mutant-transgenic mouse model assessed as time interval at which EPSP-evoked calcium-dependent vesicle release in CA3 region of hippocampus causing short-term plasticity at 2 mg/kg, ip administered thrice a week for 4 weeks measured at 10 ms interval by fluorescence microscopy based electrophysiology method (reference value: 2.05 +/- 0.2 ms). It is filed as functional. The procedure, abridged:
as §2

The test system of data set [14] is Mus musculus. Put plainly: Cognitive enhancing effect in 6 months young APP/PS1 double mutant-transgenic mouse model assessed as increase in preference index for object at 2 mg/kg, ip administered thrice a week for 4 weeks by novel object recognition test. The class given is functional, organism-based. The essentials: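 Male APP/PS1 mice received 2 mg/kg i.p. in saline (or vehicle), three times per week for 4 weeks. Preference index = time exploring the relocated or novel object divided by total time exploring both objects. Mean ± SEM, n = 7 per group; one-way ANOVA with Bonferroni post hoc.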

Data set [15] relates to Mus musculus. Briefly: Memory enhancement effect in 11 months old APP/PS1 double mutant-transgenic mouse model assessed as number of trials required to reach criterion at 2 mg/kg, ip administered thrice a week for 4 weeks measured on trail day 1 by memory flexibility text. The class given is functional. The essentials: as §4
The test system of data set [16] is Mus musculus. Briefly: Cognitive enhancing effect in 11 months old APP/PS1 double mutant-transgenic mouse model assessed as effect on time spent on moving along the field at 2 mg/kg, ip administered thrice a week for 4 weeks by LOF test. The class given is functional, organism-based. The procedure, abridged: as §3

pIC50: −log10 of the molar value. Activity calls are given as the source filed them. Bounds are passed on as bounds.

Cholinesterase, sequence (P06276 whole entry): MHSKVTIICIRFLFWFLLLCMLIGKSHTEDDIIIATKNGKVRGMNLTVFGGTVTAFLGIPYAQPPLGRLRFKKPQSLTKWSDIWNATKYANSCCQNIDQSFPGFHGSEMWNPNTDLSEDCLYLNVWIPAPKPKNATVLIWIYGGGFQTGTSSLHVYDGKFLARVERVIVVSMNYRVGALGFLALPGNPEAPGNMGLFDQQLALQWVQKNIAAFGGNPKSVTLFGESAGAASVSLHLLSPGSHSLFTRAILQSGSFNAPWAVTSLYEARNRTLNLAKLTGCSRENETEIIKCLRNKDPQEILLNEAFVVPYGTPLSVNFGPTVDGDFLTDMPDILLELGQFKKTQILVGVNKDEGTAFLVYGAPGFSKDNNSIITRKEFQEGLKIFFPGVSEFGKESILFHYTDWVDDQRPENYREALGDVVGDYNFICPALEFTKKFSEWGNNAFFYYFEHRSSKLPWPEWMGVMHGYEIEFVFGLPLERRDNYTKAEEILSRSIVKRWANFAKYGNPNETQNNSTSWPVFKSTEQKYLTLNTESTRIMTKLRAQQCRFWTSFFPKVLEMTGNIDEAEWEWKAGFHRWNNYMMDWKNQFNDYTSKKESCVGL

For orientation: pIC50 means the IC50 on a negative log10 scale, so that one unit is a factor of ten. As a reminder, the inhibition is the relative decrease from the control value, in per cent. For the molecule `COc1cc(CNC(=O)Cc2cn(CCCCC3=CC4Cc5nc6cc(Cl)ccc6c(N)c5C(C3)C4)nn2)ccc1O` (stereo unspecified), the outcome in the data set on Mus musculus [1] was Active. For the same molecule, the results for the negative logarithm of the IC50 (pIC50) at Acetylcholinesterase and on Cholinesterase were 8.97 and 8.14, respectively. Moreover, the Time amounted to 1.93 ms in the data set with Mus musculus [2] and 1.96 ms in the data set on Mus musculus [13]. In addition, the Activity turned out to be 111% in the data set with Mus musculus [3], 0.296 mV/ms with Mus musculus [8], 7 in the data set on Mus musculus [10] and 13 in the data set on Mus musculus [15]. In addition, the outcome with Mus musculus [4], in the data set on Mus musculus [6], with Mus musculus [11], in the data set on Mus musculus [14] and with Mus musculus [16] was inactive. Moreover, the Drug uptake result in [5] and in data set [12] was “Active” each time. Also, in data set [7], the inhibition entry was “inactive”. In data set [9], this molecule gave a concentration at 336 h of 35600 ng/mL.

Turning to `COc1cc(CNC(=O)CCCCCCNc2c3c(nc4cc(Cl)ccc24)CC2C=C(C)CC3C2)ccc1O` (stereo unspecified), in the data set on Mus musculus [1], the result was Active. The pIC50 is 9.11 on Acetylcholinesterase and 7.51 against Cholinesterase. Moreover, the Time was found to be 3.44 ms in the data set on Mus musculus [2] and 2.32 ms in the data set on Mus musculus [13]. The Activity is recorded as 124.3% in the data set with Mus musculus [3], 0.262 mV/ms in the data set on Mus musculus [8], 13 in the data set on Mus musculus [10] and 14 in the data set with Mus musculus [15]. Besides, the outcome in the data set on Mus musculus [4], in the data set with Mus musculus [6], in the data set with Mus musculus [11], in the data set on Mus musculus [14] and with Mus musculus [16] was inactive. For the same molecule, the Drug uptake entry in [5] and in data set [12] was “Active” throughout. In addition, in data set [7], the inhibition came to 7.4%. In data set [9], this molecule returned a concentration at 336 h of less than 3000 ng/mL.
